For one series, the system named is K-562. The series is described as follows: NCI one-dose screen: K-562. The series is classed as cell-based. Conditions: Homo sapiens, K562, read-out: Growth inhibition percentage (GI %). Put shortly: (§1)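 Cells grown in RPMI 1640 with 5% FBS and 2 mM L-glutamine, seeded at 5000–40,000 cells/well, preincubated 24 h at 37 °C and 5% CO2. Time-zero plates were TCA-fixed. Test compound (DMSO stock diluted in gentamicin medium) was added at a final 10^-5 M for 48 h. Cells were TCA-fixed (80% for suspension lines), SRB-stained and read at 515 nm. GI% = 100 − % growth versus untreated control.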

For the next series, the system named is A549/ATCC. The series is described as follows: NCI one-dose screen: A549/ATCC. It counts as cell-based. Conditions: Homo sapiens, A549, read-out: Growth inhibition percentage (GI %). The method in brief: as §1
A further series relates to NCI 58 human cell lines. The series is described as follows: NCI one-dose screen: whole panel summary. The series is classed as cell-based. The method in brief:
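NCI 58-line single-dose screen in nine subpanels. Cells were exposed for 48 h at 37 °C to a final 10 µM test compound. Growth was measured by sulforhodamine B staining against time-zero and untreated-control plates. For each compound, percent growth relative to untreated cells was averaged across the panel as mean % growth. GI% per line = 100 − % growth.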

The next series relates to SR. The series is described as follows: NCI one-dose screen: SR. It counts as cell-based. The settings on record: Homo sapiens, read-out: Growth inhibition percentage (GI %). The method in brief: (§2)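 Human tumour lines grown in RPMI 1640 with 5% FBS and 2 mM L-glutamine, seeded at 5000–40,000 cells/well, 24 h at 37 °C, 5% CO2. Time-zero plates TCA-fixed. Test compound (DMSO stock at 400× final) added to a final 10 µM, 48 h at 37 °C. Cells fixed with cold TCA (50% adherent, 80% suspension) and stained with sulforhodamine B; absorbance read at 515 nm. GI% = 100 − % growth relative to untreated control.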

A further series concerns chick embryos / HET-CAM. The series is described as follows: HET-CAM mortality and toxicity. The settings on record: 40 μM, 40 μL in 40% DMSO in sterile saline, applied 9th day, examined 11th day. The series is classed as in vivo, hen. Put shortly: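 Hen eggs were incubated at 37 °C with 2-hourly rotation and candled on day 5; dead eggs were excluded. A window was opened and taped. On day 9, 40 μL of test compound (40 or 100 μM, in 40% or 100% DMSO in saline) went onto a 5 mm filter disc at a low-vessel-density CAM area, 3 eggs/concentration. Embryo toxicity and mortality were assessed by candling on day 11.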

The test system of another series is MCF7. The series is described as follows: NCI one-dose screen: MCF7. It counts as cell-based. Conditions: Homo sapiens, MCF7, read-out: Growth inhibition percentage (GI %). The method in brief: as §1
The subject of the next series is NCI-H460. The series is described as follows: NCI one-dose screen: NCI-H460. It counts as cell-based. The settings on record: Homo sapiens, NCI-H460, read-out: Growth inhibition percentage (GI %). Put shortly:
as §1

The subject of the next series is SF-539. The series is described as follows: NCI one-dose screen: SF-539. The settings on record: Homo sapiens, SF-539, read-out: Growth inhibition percentage (GI %). It counts as cell-based. Put shortly:
as §1

The next series relates to SK-MEL-2. The series is described as follows: NCI one-dose screen: SK-MEL-2. The settings on record: Homo sapiens, SK-MEL-2, read-out: Growth inhibition percentage (GI %). It counts as cell-based. The method in brief:
as §1

The subject of the next series is RXF 393. The series is described as follows: NCI one-dose screen: RXF 393. The series is classed as cell-based. The settings on record: Homo sapiens, RXF 393, read-out: Growth inhibition percentage (GI %). The method in brief: as §1
For the next series, the system named is HCC-2998. The series is described as follows: NCI one-dose screen: HCC-2998. The series is classed as cell-based. Conditions: Homo sapiens, HCC 2998, read-out: Growth inhibition percentage (GI %). The method in brief:
as §1

For a further series, the system named is SNB-19. The series is described as follows: NCI one-dose screen: SNB-19. Conditions: Homo sapiens, SNB-19, read-out: Growth inhibition percentage (GI %). It counts as cell-based. The method in brief: as §1
Series [1] relates to newly formed blood capillaries of HET-CAM. The series is described as follows: HET-CAM angiogenesis study. The series is classed as in vivo, hen. The method in brief: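 Fertilized hen eggs were incubated 9 days at 37 °C with rotation, in groups of three. Test compound at 40 μM in 40 μL of 40% DMSO in saline was dropped onto a 5 mm filter-paper disc on the CAM. Control got 40 μL vehicle. On day 11 each egg was angiographed. Newly formed small vessels within a 100 mm2 circle were counted by image analysis. One-way ANOVA with Dunnett's test.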

For the next series, the system named is OVCAR-3. The series is described as follows: NCI one-dose screen: OVCAR-3. The settings on record: Homo sapiens, OVCAR-3, read-out: Growth inhibition percentage (GI %). It counts as cell-based. The method in brief:
as §1

In the next series the test system is MOLT-4. The series is described as follows: NCI one-dose screen: MOLT-4. It counts as cell-based. Conditions: Homo sapiens, MOLT-4, read-out: Growth inhibition percentage (GI %). Put shortly: as §1
For another series, the system named is MDA-MB-231. The series is described as follows: NCI one-dose screen: MDA-MB-231. It counts as cell-based. Conditions: Homo sapiens, MDA-MB-231, read-out: Growth inhibition percentage (GI %). Put shortly: as §1
The next series deals with EKVX. The series is described as follows: NCI one-dose screen: EKVX. It counts as cell-based. Conditions: Homo sapiens, read-out: Growth inhibition percentage (GI %). Put shortly: as §1
For the next series, the system named is 786-0. The series is described as follows: NCI one-dose screen: 786-0. The series is classed as cell-based. The settings on record: Homo sapiens, 786-0, read-out: Growth inhibition percentage (GI %). Put shortly:
as §1

The subject of a further series is HCT-116. The series is described as follows: NCI one-dose screen: HCT-116. It counts as cell-based. The settings on record: Homo sapiens, HCT-116, read-out: Growth inhibition percentage (GI %), HCT-116, colon cancer; single dose 10 μM. The method in brief:
as §1

The target of the next series is multiple tyrosine kinase. The settings on record: target not named at the place (multiple tyrosine kinase; context VEGFR2) ref 14; cited from earlier work.
The test system of a further series is T-47D. The series is described as follows: NCI one-dose screen: T-47D. Conditions: Homo sapiens, T47D, read-out: Growth inhibition percentage (GI %). It counts as cell-based. Put shortly:
as §2

Another series deals with TK-10. The series is described as follows: NCI one-dose screen: TK-10. It counts as cell-based. The settings on record: Homo sapiens, TK-10, read-out: Growth inhibition percentage (GI %). Put shortly:
as §2

The test system of the next series is PC-3. The series is described as follows: NCI one-dose screen: PC-3. The series is classed as cell-based. Conditions: Homo sapiens, PC-3, read-out: Growth inhibition percentage (GI %). Put shortly: as §1
For another series, the target named is VEGFR2. Conditions: cited from earlier work.
Another series addresses c-Met kinase. The settings on record: read-out: IC50 c-Met; cited from earlier work.
Setting [2] is: 40 μM, versus 40% DMSO negative control.

pIC50, pKi: −log10 of the molar value.

On to `COc1ccc(C2=Nn3c(NN=C4C(=O)Nc5ccc(Cl)cc54)nnc3SC2)cc1` [6l, 5-Chloro-3-(2-(6-(4-methoxyphenyl)-7H-[1,2,4]triazolo[3,4-b][1,3,4]thiadiazin-3-yl)hydrazineylidene)indolin-2-one], for which the inhibition at 10 µM with K-562 came out at 15%; in the series on A549/ATCC it was 23%; in the series with SR, 23%. Also, in the series on NCI 58 human cell lines (number of cell lines of the panel with GI % shown (higher than 10%), 10 μM), the “sensitive cell lines no.” value worked out at 6.

`COc1ccc(C2=Nn3c(N/N=C4\C(=O)Nc5ccc(F)cc54)nnc3SC2)cc1` [6j, 5-Fluoro-3-(2-(6-(4-methoxyphenyl)-7H-[1,2,4]triazolo[3,4-b][1,3,4]thiadiazin-3-yl) hydrazineylidene)indolin-2-one]: the “toxicity / mortality against HET-CAM and the chick embryos” value (shortened to “toxicity / mortality”) in the series with chick embryos / HET-CAM is on record as “toxic”.

On to `CCCN1C(=O)C(=NNc2nnc3n2N=C(c2ccc(OC)cc2)CS3)c2cc(Cl)ccc21` [6w, 5-Chloro-3-(2-(6-(4-methoxyphenyl)-7H-[1,2,4]triazolo[3,4-b][1,3,4]thiadiazin-3-yl)hydrazineylidene)-1-propylindolin-2-one], for which, in the series on chick embryos / HET-CAM, the “toxicity / mortality” value was “toxic”.

On to `O=C1Nc2ccccc2C1=NNc1nnc2n1N=C(c1ccccc1)CS2` [6a, 3-(2-(6-Phenyl-7H-[1,2,4]triazolo[3,4-b][1,3,4]thiadiazin-3-yl)hydrazineylidene)indolin-2-one], for which the inhibition at 10 µM with MCF7 amounted to 29%; with NCI-H460, 17%; in the series on SF-539, 18%; in the series on SK-MEL-2 it was 13%; in the series with K-562, 23%; with RXF 393, 18%. The inhibition at 10 µM in the series with HCC-2998 came to 19%; with SNB-19, 17%; in the series with OVCAR-3 it was 12%; in the series with MOLT-4 it was 13%; with MDA-MB-231, 12%; with SR, 23%. The inhibition at 10 µM in the series on EKVX came to 13%; in the series on 786-0, 19%; with HCT-116, 14%. For the same compound, the “GI (range over the susceptible cell lines listed in the sentence)” value in the series with NCI 58 human cell lines (single dose 10 μM, cell lines as listed in the sentence) is 35–57%. Besides, in series [1] (setting [2]), the “increase in the number of newly formed blood capillaries” value was found to be 33%.

Turning to `CCN(CC)CCNC(=O)c1c(C)[nH]c(/C=C2\C(=O)Nc3ccc(F)cc32)c1C` [sunitinib], at multiple tyrosine kinase, the pKi was 8.05.

Consider `COc1ccc(C2=Nn3c(NN=C4C(=O)Nc5ccc(OC)cc54)nnc3SC2)cc1` [6n, 5-Methoxy-3-(2-(6-(4-methoxyphenyl)-7H-[1,2,4]triazolo[3,4-b][1,3,4]thiadiazin-3-yl)hydrazineylidene)indolin-2-one], for which the inhibition at 10 µM in the series with T-47D was determined as 15%; in the series on K-562 it was 19%; in the series with A549/ATCC it was 29%; in the series with TK-10, 17%; in the series on PC-3 it was 10%; with MOLT-4 it was 12%. Also, in [1] (setting [2]), the “change in the number of blood vessels (in words)” value was “significant decrease”. For the same compound, the “reduction in the number of newly formed blood capillaries (angiogenesis)” value in series [1] (40 μM, versus 40% DMSO negative control, 11th day) was found to be 27%.

Take `Cc1[nH]c(/C=C2\C(=O)Nc3ccccc32)c(C)c1CCC(=O)O` [Orantinib]: on VEGFR2 (read-out: Ki VEGFR2), the pKi was 8.05.

Turning to `Cc1ccc(C2=Nn3c(NN=C4C(=O)Nc5ccccc54)nnc3SC2)cc1` [6c, 3-(2-(6-(p-Tolyl)-7H-[1,2,4]triazolo[3,4-b][1,3,4]thiadiazin-3-yl)hydrazineylidene)-indolin-2-one], in the series on chick embryos / HET-CAM, the “toxicity / mortality” value was “toxic”.

With `C[C@@H]1C[C@H]2[C@@H]3CCC4=CC(=O)C=C[C@]4(C)[C@@]3(F)[C@@H](O)C[C@]2(C)[C@@]1(O)C(=O)CO` [DEXA, dexamethasone, reference compound], the “reduction in the number of newly formed blood capillaries” value in series [1] (DEXA 0.02 μg, positive control, versus 40% DMSO, P < 0.001) came to 54%.

As to `COc1ccc(C2=Nn3c(NN=C4C(=O)N(Cc5ccccc5)c5ccccc54)nnc3SC2)cc1` [6x, 1-Benzyl-3-(2-(6-(4-methoxyphenyl)-7H-[1,2,4]triazolo[3,4-b][1,3,4]thiadiazin-3-yl)hydrazineylidene)indolin-2-one], the “change in the number of blood vessels (in words)” value in [1] (setting [2]) is reported as “significant decrease”.

On to `Cc1[nH]c(/C=C2\C(=O)Nc3ccc(S(=O)(=O)N(C)c4cccc(Cl)c4)cc32)c(C)c1C(=O)N1CCN(C)CC1` [SU11274], for which, at c-Met kinase, the pIC50 is 7.92.

As to `COc1ccc(C2=Nn3c(NN=C4C(=O)N(C)c5ccc(Cl)cc54)nnc3SC2)cc1` [6u, 5-Chloro-3-(2-(6-(4-methoxyphenyl)-7H-[1,2,4]triazolo[3,4-b][1,3,4]thiadiazin-3-yl)hydrazineylidene)-1-methylindolin-2-one], in the series on chick embryos / HET-CAM, the “toxicity / mortality” value is recorded as “toxic”.

For `Cc1[nH]c(/C=C2\C(=O)Nc3ccc(F)cc32)c(C)c1C(=O)NC[C@H](O)CN1CCOCC1` [SU14813], the pIC50 in the series with VEGFR2 (read-out: IC50 VEGFR2) is 7.40.
